Active and inactive are the calls of the source. The calls are words filed in the database; no cut-off is given here.
Key:
Rattus norvegicus [1] = experiment: Protective index, ratio of TD50 for po dosed Sprague-Dawley albino rat by rotarod test to ED50 for po dosed Sprague-Dawley albino rat by subcutaneous metrazol seizures test; assay type: functional
Summary of the method: (§1)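 Protective index calculated as TD50/ED50, with TD50 and ED50 taken from the same species and dosing route.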

[2] = Neurotoxicity in po dosed Sprague-Dawley albino rat assessed as minimal motor impairment by rotarod test; assay type: toxicity, organism-based; conditions: in vivo
Summary of the method: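 Rats dosed orally; 4 rats per time point after dosing. Neurotoxicity was scored as motor impairment or sedation and reported as number of animals affected over number tested.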

Rattus norvegicus [3] = experiment: Anticonvulsant activity in po dosed Sprague-Dawley albino rat assessed as protection against subcutaneous metrazol-induced seizures; assay type: functional
Summary of the method: (§2)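 Quantitative testing: rats dosed orally or ip in MES and scMet tests, and mice dosed ip, including the 6 Hz (32 mA) psychomotor seizure test. ED50 and TD50 were reported in mg/kg with ranges in parentheses. Protective index was calculated as TD50/ED50.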

Rattus norvegicus [4] = experiment: Protective index, ratio of TD50 for po dosed Sprague-Dawley albino rat by rotarod test to ED50 for po dosed Sprague-Dawley albino rat by maximal electroshock seizures test; assay type: functional; summary of the method: as §1
Rattus norvegicus [5] = experiment: Anticonvulsant activity in po dosed Sprague-Dawley albino rat assessed as protection against maximal electroshock-induced seizures; assay type: functional; summary of the method: as §2
Mus musculus [6] = experiment: Anticonvulsant activity in albino CF1 mouse assessed as protection against subcutaneous metrazol-induced seizures at 300 mg/kg, ip after 4 hrs; assay type: functional, organism-based; parameters: dose 300 mg/kg
Summary of the method: (§3)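 Mice dosed ip at 30, 100 or 300 mg/kg, then tested 0.5 h and 4 h after administration in the MES or scMet test. Protection was recorded as animals protected over animals tested. Neurotoxicity was recorded as motor impairment or sedation, as animals affected over animals tested.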

Mus musculus [7] = experiment: Anticonvulsant activity in albino CF1 mouse assessed as protection against maximal electroshock-induced seizures at 300 mg/kg, ip after 0.5 hrs; assay type: functional, organism-based; parameters: dose 300 mg/kg; summary of the method: as §3
Mus musculus [8] = experiment: Neurotoxicity in albino CF1 mouse assessed as minimal motor impairment at 30 mg/kg, ip after 4 hrs by rotarod test; assay type: toxicity, organism-based; parameters: dose 30 mg/kg, route intraperitoneal; conditions: in vivo; summary of the method: as §3
Mus musculus [9] = experiment: Anticonvulsant activity in albino CF1 mouse assessed as protection against subcutaneous metrazol-induced seizures at 100 mg/kg, ip after 4 hrs; assay type: functional, organism-based; parameters: dose 100 mg/kg; summary of the method: as §3
Rattus norvegicus [10] = experiment: Neurotoxicity in pilocarpine-induced status epilepticus Sprague-Dawley albino rat model assessed as minimal motor impairment at 100 mg/kg, ip after 0.25 hr by rotarod test; assay type: toxicity, organism-based; parameters: dose 100 mg/kg, route intraperitoneal; conditions: in vivo
Rattus norvegicus [11] = experiment: Neurotoxicity in Sprague-Dawley albino rat assessed as minimal motor impairment at 30 mg/kg, po by rotarod test; assay type: toxicity, organism-based; parameters: dose 30 mg/kg, route oral; conditions: in vivo
Summary of the method: (§4)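 Rats dosed orally. Anti-MES protection was scored as animals protected over animals tested at each time after dosing. Neurotoxicity was scored as motor impairment or sedation, as animals affected over animals tested.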

Mus musculus [12] = experiment: Anticonvulsant activity in albino CF1 mouse assessed as protection against maximal electroshock-induced seizures at 100 mg/kg, ip after 4 hrs; assay type: functional, organism-based; parameters: dose 100 mg/kg; summary of the method: as §3
Mus musculus [13] = experiment: Anticonvulsant activity in albino CF1 mouse assessed as protection against maximal electroshock-induced seizures at 300 mg/kg, ip after 4 hrs; assay type: functional, organism-based; parameters: dose 300 mg/kg; summary of the method: as §3
Mus musculus [14] = experiment: Anticonvulsant activity in albino CF1 mouse assessed as protection against maximal electroshock-induced seizures at 30 mg/kg, ip after 4 hrs; assay type: functional, organism-based; parameters: dose 30 mg/kg; summary of the method: as §3
Rattus norvegicus [15] = experiment: Neurotoxicity in pilocarpine-induced status epilepticus Sprague-Dawley albino rat model assessed as minimal motor impairment at 100 mg/kg, ip after 0.5 hrs by rotarod test; assay type: toxicity, organism-based; parameters: dose 100 mg/kg, route intraperitoneal; conditions: in vivo
Rattus norvegicus [16] = experiment: Neurotoxicity in pilocarpine-induced status epilepticus Sprague-Dawley albino rat model assessed as minimal motor impairment at 300 mg/kg, ip after 4 hrs by rotarod test; assay type: toxicity, organism-based; parameters: dose 300 mg/kg, route intraperitoneal; conditions: in vivo
Summary of the method: (§5)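 Rat pilocarpine status epilepticus model: test carbamate given at 0 or 30 min after the first observed Racine stage 3 motor seizure, which marks SE onset. Neurotoxicity was scored within the same model.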

Mus musculus [17] = experiment: Anticonvulsant activity in albino CF1 mouse assessed as protection against subcutaneous metrazol-induced seizures at 30 mg/kg, ip after 0.5 hrs; assay type: functional, organism-based; parameters: dose 30 mg/kg; summary of the method: as §3
Rattus norvegicus [18] = experiment: Neurotoxicity in pilocarpine-induced status epilepticus Sprague-Dawley albino rat model assessed as minimal motor impairment at 30 mg/kg, ip after 1 hr by rotarod test; assay type: toxicity, organism-based; parameters: dose 30 mg/kg, route intraperitoneal; conditions: in vivo; summary of the method: as §5
Rattus norvegicus [19] = experiment: Neurotoxicity in pilocarpine-induced status epilepticus Sprague-Dawley albino rat model assessed as minimal motor impairment at 30 mg/kg, ip after 0.5 hrs by rotarod test; assay type: toxicity, organism-based; parameters: dose 30 mg/kg, route intraperitoneal; conditions: in vivo; summary of the method: as §5
Rattus norvegicus [20] = experiment: Neurotoxicity in pilocarpine-induced status epilepticus Sprague-Dawley albino rat model assessed as minimal motor impairment at 300 mg/kg, ip after 0.25 hr by rotarod test; assay type: toxicity, organism-based; parameters: dose 300 mg/kg, route intraperitoneal; conditions: in vivo; summary of the method: as §5
Rattus norvegicus [21] = experiment: Neurotoxicity in pilocarpine-induced status epilepticus Sprague-Dawley albino rat model assessed as minimal motor impairment at 300 mg/kg, ip after 0.5 hrs by rotarod test; assay type: toxicity, organism-based; parameters: dose 300 mg/kg, route intraperitoneal; conditions: in vivo; summary of the method: as §5
Rattus norvegicus [22] = experiment: Neurotoxicity in pilocarpine-induced status epilepticus Sprague-Dawley albino rat model assessed as minimal motor impairment at 30 mg/kg, ip after 4 hrs by rotarod test; assay type: toxicity, organism-based; parameters: dose 30 mg/kg, route intraperitoneal; conditions: in vivo; summary of the method: as §5
Mus musculus [23] = experiment: Neurotoxicity in albino CF1 mouse assessed as minimal motor impairment at 300 mg/kg, ip after 0.5 hrs by rotarod test; assay type: toxicity, organism-based; parameters: dose 300 mg/kg, route intraperitoneal; conditions: in vivo; summary of the method: as §3
Mus musculus [24] = experiment: Neurotoxicity in albino CF1 mouse assessed as minimal motor impairment at 100 mg/kg, ip after 0.5 hrs by rotarod test; assay type: toxicity, organism-based; parameters: dose 100 mg/kg, route intraperitoneal; conditions: in vivo; summary of the method: as §3
Rattus norvegicus [25] = experiment: Neurotoxicity in pilocarpine-induced status epilepticus Sprague-Dawley albino rat model assessed as minimal motor impairment at 30 mg/kg, ip after 2 hrs by rotarod test; assay type: toxicity, organism-based; parameters: dose 30 mg/kg, route intraperitoneal; conditions: in vivo; summary of the method: as §5
Mus musculus [26] = experiment: Anticonvulsant activity in albino CF1 mouse assessed as protection against subcutaneous metrazol-induced seizures at 300 mg/kg, ip after 0.5 hrs; assay type: functional, organism-based; parameters: dose 300 mg/kg; summary of the method: as §3
Rattus norvegicus [27] = experiment: Neurotoxicity in pilocarpine-induced status epilepticus Sprague-Dawley albino rat model assessed as minimal motor impairment at 30 mg/kg, ip after 0.25 hr by rotarod test; assay type: toxicity, organism-based; parameters: dose 30 mg/kg, route intraperitoneal; conditions: in vivo; summary of the method: as §5
Rattus norvegicus [28] = experiment: Neurotoxicity in pilocarpine-induced status epilepticus Sprague-Dawley albino rat model assessed as minimal motor impairment at 100 mg/kg, ip after 2 hrs by rotarod test; assay type: toxicity, organism-based; parameters: dose 100 mg/kg, route intraperitoneal; conditions: in vivo
Mus musculus [29] = experiment: Anticonvulsant activity in albino CF1 mouse assessed as protection against maximal electroshock-induced seizures at 30 mg/kg, ip after 0.5 hrs; assay type: functional, organism-based; parameters: dose 30 mg/kg; summary of the method: as §3
Mus musculus [30] = experiment: Anticonvulsant activity in albino CF1 mouse assessed as protection against maximal electroshock-induced seizures at 100 mg/kg, ip after 0.5 hrs; assay type: functional, organism-based; parameters: dose 100 mg/kg; summary of the method: as §3
Rattus norvegicus [31] = experiment: Neurotoxicity in pilocarpine-induced status epilepticus Sprague-Dawley albino rat model assessed as minimal motor impairment at 100 mg/kg, ip after 4 hrs by rotarod test; assay type: toxicity, organism-based; parameters: dose 100 mg/kg, route intraperitoneal; conditions: in vivo
Mus musculus [32] = experiment: Neurotoxicity in albino CF1 mouse assessed as minimal motor impairment at 100 mg/kg, ip after 4 hrs by rotarod test; assay type: toxicity, organism-based; parameters: dose 100 mg/kg, route intraperitoneal; conditions: in vivo; summary of the method: as §3
Rattus norvegicus [33] = experiment: Anticonvulsant activity in Sprague-Dawley albino rat assessed as protection against maximal electroshock-induced seizures at 30 mg/kg, po after 30 mins; assay type: functional, organism-based; parameters: dose 30 mg/kg; summary of the method: as §4
Mus musculus [34] = experiment: Anticonvulsant activity in albino CF1 mouse assessed as protection against subcutaneous metrazol-induced seizures at 100 mg/kg, ip after 0.5 hrs; assay type: functional, organism-based; parameters: dose 100 mg/kg; summary of the method: as §3
Rattus norvegicus [35] = experiment: Anticonvulsant activity in Sprague-Dawley albino rat assessed as protection against maximal electroshock-induced seizures at 30 mg/kg, po after 4 hrs; assay type: functional, organism-based; parameters: dose 30 mg/kg; summary of the method: as §4
Mus musculus [36] = experiment: Anticonvulsant activity in albino CF1 mouse assessed as protection against subcutaneous metrazol-induced seizures at 30 mg/kg, ip after 4 hrs; assay type: functional, organism-based; parameters: dose 30 mg/kg; summary of the method: as §3
Mus musculus [37] = experiment: Neurotoxicity in albino CF1 mouse assessed as minimal motor impairment at 300 mg/kg, ip after 4 hrs by rotarod test; assay type: toxicity, organism-based; parameters: dose 300 mg/kg, route intraperitoneal; conditions: in vivo; summary of the method: as §3
Rattus norvegicus [38] = experiment: Neurotoxicity in pilocarpine-induced status epilepticus Sprague-Dawley albino rat model assessed as minimal motor impairment at 300 mg/kg, ip after 1 hr by rotarod test; assay type: toxicity, organism-based; parameters: dose 300 mg/kg, route intraperitoneal; conditions: in vivo; summary of the method: as §5
Rattus norvegicus [39] = experiment: Anticonvulsant activity in Sprague-Dawley albino rat assessed as protection against maximal electroshock-induced seizures at 30 mg/kg, po after 15 mins; assay type: functional, organism-based; parameters: dose 30 mg/kg; summary of the method: as §4
Mus musculus [40] = experiment: Neurotoxicity in albino CF1 mouse assessed as minimal motor impairment at 30 mg/kg, ip after 0.5 hrs by rotarod test; assay type: toxicity, organism-based; parameters: dose 30 mg/kg, route intraperitoneal; conditions: in vivo; summary of the method: as §3

## NC(=O)OCC(COC(N)=O)c1ccccc1 [FELBAMATE]
Rattus norvegicus [1]
  Ratio TD50/ED50: >2
[2]
  TD50: > 500 mg/kg
Rattus norvegicus [3]
  ED50: > 250 mg/kg
Rattus norvegicus [4]
  Ratio TD50/ED50: 20
Rattus norvegicus [5]
  ED50: 25 mg/kg

## CCC(COC(N)=O)CC(C)C (racemic)
Mus musculus [6]
  Activity: inactive
Mus musculus [7]
  Activity: Active
Mus musculus [8]
  Activity: Non-toxic
Mus musculus [9]
  Activity: inactive
Rattus norvegicus [10]
  Activity: Toxic
Rattus norvegicus [11]
  Activity: Non-toxic
Mus musculus [12]
  Activity: inactive
Mus musculus [13]
  Activity: inactive
Mus musculus [14]
  Activity: inactive
Rattus norvegicus [15]
  Activity: Toxic
Rattus norvegicus [16]
  Activity: Non-toxic
Mus musculus [17]
  Activity: inactive
Rattus norvegicus [18]
  Activity: Non-toxic
Rattus norvegicus [19]
  Activity: Non-toxic
Rattus norvegicus [20]
  Activity: Toxic
Rattus norvegicus [21]
  Activity: Toxic
Rattus norvegicus [22]
  Activity: Non-toxic
Mus musculus [23]
  Activity: Toxic
Mus musculus [24]
  Activity: Non-toxic
Rattus norvegicus [25]
  Activity: Non-toxic
Mus musculus [26]
  Activity: Active
Rattus norvegicus [27]
  Activity: Non-toxic
Rattus norvegicus [28]
  Activity: Non-toxic
Mus musculus [29]
  Activity: inactive
Mus musculus [30]
  Activity: inactive
Rattus norvegicus [31]
  Activity: Non-toxic
Mus musculus [32]
  Activity: Non-toxic
Rattus norvegicus [33]
  Activity: inactive
Mus musculus [34]
  Activity: inactive
Rattus norvegicus [35]
  Activity: inactive
Mus musculus [36]
  Activity: inactive
Mus musculus [37]
  Activity: Non-toxic
Rattus norvegicus [38]
  Activity: Toxic
Rattus norvegicus [39]
  Activity: inactive
Mus musculus [40]
  Activity: Non-toxic

## NC(=O)OC[C@@H](O)c1ccccc1Cl [CARISBAMATE]
Rattus norvegicus [1]
  Ratio TD50/ED50: 2.4
[2]
  TD50: 137 mg/kg
Rattus norvegicus [3]
  ED50: 58 mg/kg
Rattus norvegicus [4]
  Ratio TD50/ED50: 18
Rattus norvegicus [5]
  ED50: 8 mg/kg
